Experimental data from ChEMBL document CHEMBL1275531, “Genomewide expression profiling of cryptolepine-induced toxicity in Saccharomyces cerevisiae” (Antimicrob Agents Chemother, 2008).
Calls of active or inactive are those of the source. The calls are words filed in the database; no cut-off is given here.

Legend:
Saccharomyces cerevisiae [1] = assay: Downregulation of ARN1 gene expression in Saccharomyces cerevisiae relative to untreated control; type: functional
Summary of the method: (§1)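 Δerg6 cells treated 15 h at 7.5 or 17 μM, with the eight microarray hybridizations pooled. A gene counted as changed when two-tailed Student t test on log-transformed ratios gave P below 0.01 for ratio equal to 1. Genes grouped by GO biological-process category.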

Saccharomyces cerevisiae [2] = assay: Downregulation of ARN2 gene expression in Saccharomyces cerevisiae relative to untreated control; type: functional; summary of the method: as §1
Saccharomyces cerevisiae [3] = assay: Downregulation of SIT1 gene expression in Saccharomyces cerevisiae relative to untreated control; type: functional; summary of the method: as §1
Saccharomyces cerevisiae [4] = assay: Downregulation of FIT1 gene expression in Saccharomyces cerevisiae relative to untreated control; type: functional; summary of the method: as §1
Saccharomyces cerevisiae [5] = assay: Downregulation of FIT2 gene expression in Saccharomyces cerevisiae relative to untreated control; type: functional; summary of the method: as §1
Saccharomyces cerevisiae [6] = assay: Downregulation of FIT3 gene expression in Saccharomyces cerevisiae relative to untreated control; type: functional; summary of the method: as §1
Saccharomyces cerevisiae [7] = assay: Downregulation of FRE1 gene expression in Saccharomyces cerevisiae relative to untreated control; type: functional; summary of the method: as §1
Saccharomyces cerevisiae [8] = assay: Upregulation of FRE2 gene expression in Saccharomyces cerevisiae relative to untreated control; type: functional; summary of the method: as §1
Saccharomyces cerevisiae [9] = assay: Downregulation of FRE5 gene expression in Saccharomyces cerevisiae relative to untreated control; type: functional; summary of the method: as §1
Saccharomyces cerevisiae [10] = assay: Downregulation of FRE6 gene expression in Saccharomyces cerevisiae relative to untreated control; type: functional; summary of the method: as §1
Saccharomyces cerevisiae [11] = assay: Downregulation of FET3 gene expression in Saccharomyces cerevisiae relative to untreated control; type: functional; summary of the method: as §1
Saccharomyces cerevisiae [12] = assay: Upregulation of FET5 gene expression in Saccharomyces cerevisiae relative to untreated control; type: functional; summary of the method: as §1
Saccharomyces cerevisiae [13] = assay: Downregulation of FTR1 gene expression in Saccharomyces cerevisiae relative to untreated control; type: functional; summary of the method: as §1
Saccharomyces cerevisiae [14] = assay: Downregulation of FTH1 gene expression in Saccharomyces cerevisiae relative to untreated control; type: functional; summary of the method: as §1
Saccharomyces cerevisiae [15] = assay: Downregulation of FET4 gene expression in Saccharomyces cerevisiae relative to untreated control; type: functional; summary of the method: as §1
Saccharomyces cerevisiae [16] = assay: Downregulation of SMF1 gene expression in Saccharomyces cerevisiae relative to untreated control; type: functional; summary of the method: as §1
Saccharomyces cerevisiae [17] = assay: Upregulation of SMF2 gene expression in Saccharomyces cerevisiae relative to untreated control; type: functional; summary of the method: as §1
Saccharomyces cerevisiae [18] = assay: Downregulation of SMF3 gene expression in Saccharomyces cerevisiae relative to untreated control; type: functional; summary of the method: as §1
Saccharomyces cerevisiae [19] = assay: Cytotoxicity against Saccharomyces cerevisiae JN394 harboring deltarad52 mutant gene after 4 hrs; type: functional, organism-based; conditions: JN394, 4 h
Summary of the method: (§2)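 Growth assay: strains precultured in YPD at 30°C for 15 h, shaking 250 rpm in the dark, then standardized to OD600 0.05 in the same medium. Grown in triplicate with a range of concentrations (methanol stock, diluted before use) under continuous 4 h treatment; growth read as OD600 and inhibitory concentrations taken from the plots.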

Saccharomyces cerevisiae [20] = assay: Cytotoxicity against Saccharomyces cerevisiae BY4741 harboring deltaerg6 mutant gene after 4 hrs; type: functional, organism-based; conditions: BY4741, 4 h; summary of the method: as §2
Saccharomyces cerevisiae [21] = assay: Cytotoxicity against Saccharomyces cerevisiae BY4741 harboring deltaerg6 mutant gene at <10 uM after 4 hrs; type: functional, organism-based; summary of the method: as §2
Saccharomyces cerevisiae [22] = assay: Cytotoxicity against Saccharomyces cerevisiae; type: functional; summary of the method: as §2
Saccharomyces cerevisiae [23] = assay: Downregulation of ARN2 gene expression in Saccharomyces cerevisiae at 7.5 uM after 15 hrs by microarray analysis relative to untreated control; type: functional
Summary of the method: (§3)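 BY4741Δerg6 cells exposed 15 h to 7.5 or 17 μM; total RNA, 15 μg, used for Cy3/Cy5-dUTP indirect labeling. Arrays prehybridized at 42°C for 45 min, then hybridized in 50% formamide, 5× SSC. Each dose done in duplicate, each RNA hybridized twice with dye swap; treated/untreated fluorescence ratios log-transformed.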

Saccharomyces cerevisiae [24] = assay: Downregulation of ARN2 gene expression in Saccharomyces cerevisiae at 7.5 uM after 15 hrs by qRT-PCR relative to untreated control; type: functional
Summary of the method: (§4)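 qRT-PCR used aliquots of the microarray RNA (treated and untreated Δerg6, 7.5 or 17 μM, 15 h) plus two additional biological replicates. Cycling was 95°C 10 min, then 40 cycles of 95°C 15 s and 60°C 1 min, with a dissociation curve. Genomic DNA 10-fold dilution standard curves; no-template and no-enzyme controls in triplicate; relative expression by ΔΔCT.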

Saccharomyces cerevisiae [25] = assay: Downregulation of FIT3 gene expression in Saccharomyces cerevisiae at 7.5 uM after 15 hrs by microarray analysis relative to untreated control; type: functional; summary of the method: as §3
Saccharomyces cerevisiae [26] = assay: Downregulation of FIT3 gene expression in Saccharomyces cerevisiae at 7.5 uM after 15 hrs by qRT-PCR relative to untreated control; type: functional; summary of the method: as §4
Saccharomyces cerevisiae [27] = assay: Downregulation of PHO5 gene expression in Saccharomyces cerevisiae at 7.5 uM after 15 hrs by microarray analysis relative to untreated control; type: functional; summary of the method: as §3
Saccharomyces cerevisiae [28] = assay: Downregulation of PHO5 gene expression in Saccharomyces cerevisiae at 7.5 uM after 15 hrs by qRT-PCR relative to untreated control; type: functional; summary of the method: as §4
Saccharomyces cerevisiae [29] = assay: Downregulation of TIS11 gene expression in Saccharomyces cerevisiae at 7.5 uM after 15 hrs by microarray analysis relative to untreated control; type: functional; summary of the method: as §3
Saccharomyces cerevisiae [30] = assay: Downregulation of TIS11 gene expression in Saccharomyces cerevisiae at 7.5 uM after 15 hrs by qRT-PCR relative to untreated control; type: functional; summary of the method: as §4
Saccharomyces cerevisiae [31] = assay: Upregulation of HSP26 gene expression in Saccharomyces cerevisiae at 7.5 uM after 15 hrs by microarray analysis relative to untreated control; type: functional; summary of the method: as §3
Saccharomyces cerevisiae [32] = assay: Upregulation of HSP26 gene expression in Saccharomyces cerevisiae at 7.5 uM after 15 hrs by qRT-PCR relative to untreated control; type: functional; summary of the method: as §4
Saccharomyces cerevisiae [33] = assay: Upregulation of TPS1 gene expression in Saccharomyces cerevisiae at 7.5 uM after 15 hrs by microarray analysis relative to untreated control; type: functional; summary of the method: as §3
Saccharomyces cerevisiae [34] = assay: Upregulation of TPS1 gene expression in Saccharomyces cerevisiae at 7.5 uM after 15 hrs by qRT-PCR relative to untreated control; type: functional
Summary of the method: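 BY4741Δerg6 yeast (standardized to OD600 0.05 in YPD after 15-h 30°C preculture) grown with cryptolepine (1 mM methanol stock diluted) for 15 h; total RNA extracted, aliquots from microarray samples plus two additional biological replicates used for qRT-PCR: 95°C 10 min, 40 cycles 95°C 15 s/60°C 1 min, dissociation curve; genomic DNA standard curves; relative expression versus untreated by ΔΔCT.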

Saccharomyces cerevisiae [35] = assay: Downregulation of ARN2 gene expression in Saccharomyces cerevisiae at 17 uM after 15 hrs by microarray analysis relative to untreated control; type: functional; summary of the method: as §3
Saccharomyces cerevisiae [36] = assay: Downregulation of ARN2 gene expression in Saccharomyces cerevisiae at 17 uM after 15 hrs by qRT-PCR relative to untreated control; type: functional; summary of the method: as §4
Saccharomyces cerevisiae [37] = assay: Downregulation of FIT3 gene expression in Saccharomyces cerevisiae at 17 uM after 15 hrs by microarray analysis relative to untreated control; type: functional; summary of the method: as §3
Saccharomyces cerevisiae [38] = assay: Downregulation of FIT3 gene expression in Saccharomyces cerevisiae at 17 uM after 15 hrs by qRT-PCR relative to untreated control; type: functional; summary of the method: as §4
Saccharomyces cerevisiae [39] = assay: Downregulation of PHO5 gene expression in Saccharomyces cerevisiae at 17 uM after 15 hrs by microarray analysis relative to untreated control; type: functional; summary of the method: as §3
Saccharomyces cerevisiae [40] = assay: Downregulation of PHO5 gene expression in Saccharomyces cerevisiae at 17 uM after 15 hrs by qRT-PCR relative to untreated control; type: functional; summary of the method: as §4
Saccharomyces cerevisiae [41] = assay: Downregulation of TIS11 gene expression in Saccharomyces cerevisiae at 17 uM after 15 hrs by microarray analysis relative to untreated control; type: functional; summary of the method: as §3
Saccharomyces cerevisiae [42] = assay: Downregulation of TIS11 gene expression in Saccharomyces cerevisiae at 17 uM after 15 hrs by qRT-PCR relative to untreated control; type: functional; summary of the method: as §4
Saccharomyces cerevisiae [43] = assay: Upregulation of HSP26 gene expression in Saccharomyces cerevisiae at 17 uM after 15 hrs by microarray analysis relative to untreated control; type: functional; summary of the method: as §3
Saccharomyces cerevisiae [44] = assay: Upregulation of HSP26 gene expression in Saccharomyces cerevisiae at 17 uM after 15 hrs by qRT-PCR relative to untreated control; type: functional; summary of the method: as §4
Saccharomyces cerevisiae [45] = assay: Upregulation of TPS1 gene expression in Saccharomyces cerevisiae at 17 uM after 15 hrs by microarray analysis relative to untreated control; type: functional; summary of the method: as §3
Saccharomyces cerevisiae [46] = assay: Upregulation of TPS1 gene expression in Saccharomyces cerevisiae at 17 uM after 15 hrs by qRT-PCR relative to untreated control; type: functional; summary of the method: as §4
Saccharomyces cerevisiae [47] = assay: Downregulation of siderophore transport related gene expression in Saccharomyces cerevisiae; type: functional, organism-based; summary of the method: as §1
Saccharomyces cerevisiae [48] = assay: Downregulation of glucose catabolic process related gene expression in Saccharomyces cerevisiae; type: functional, organism-based; summary of the method: as §1
Saccharomyces cerevisiae [49] = assay: Downregulation of acid phosphatase activity related gene expression in Saccharomyces cerevisiae; type: functional, organism-based; summary of the method: as §1
Saccharomyces cerevisiae [50] = assay: Downregulation of fungal type cell wall related gene expression in Saccharomyces cerevisiae; type: functional, organism-based; summary of the method: as §1
Saccharomyces cerevisiae [51] = assay: Downregulation of stress response related gene expression in Saccharomyces cerevisiae; type: functional, organism-based; conditions: in the assay text read “Upregulation” for “Downregulation”; summary of the method: as §1

C[n+]1c2ccccc2cc2[n-]c3ccccc3c21.Cl [CRYPTOLEPINE HYDROCHLORIDE]
fold change (FC) (Saccharomyces cerevisiae [1]): 1.07
fold change (FC) (Saccharomyces cerevisiae [2]): 3.01
fold change (FC) (Saccharomyces cerevisiae [3]): 1.57
fold change (FC) (Saccharomyces cerevisiae [4]): 2.13
fold change (FC) (Saccharomyces cerevisiae [5]): 1.94
fold change (FC) (Saccharomyces cerevisiae [6]): 3.46
fold change (FC) (Saccharomyces cerevisiae [7]): 0.78
fold change (FC) (Saccharomyces cerevisiae [8]): 0.13
fold change (FC) (Saccharomyces cerevisiae [9]): 1.01
fold change (FC) (Saccharomyces cerevisiae [10]): 0.08
fold change (FC) (Saccharomyces cerevisiae [11]): 1.11
fold change (FC) (Saccharomyces cerevisiae [12]): 0.8
fold change (FC) (Saccharomyces cerevisiae [13]): 0.49
fold change (FC) (Saccharomyces cerevisiae [14]): 0.53
fold change (FC) (Saccharomyces cerevisiae [15]): 1.79
fold change (FC) (Saccharomyces cerevisiae [16]): 0.35
fold change (FC) (Saccharomyces cerevisiae [17]): 0.09
fold change (FC) (Saccharomyces cerevisiae [18]): 1.24
IC50 (Saccharomyces cerevisiae [19]): 20.3 µM
IC50 (Saccharomyces cerevisiae [20]): 25 µM
Activity (Saccharomyces cerevisiae [21]): Active
IC20 (Saccharomyces cerevisiae [22]): 7.5 µM
IC40 (Saccharomyces cerevisiae [22]): 17 µM
fold change (FC) (Saccharomyces cerevisiae [23]): 2.18
fold change (FC) (Saccharomyces cerevisiae [24]): 4.06
fold change (FC) (Saccharomyces cerevisiae [25]): 3.3
fold change (FC) (Saccharomyces cerevisiae [26]): 5.57
fold change (FC) (Saccharomyces cerevisiae [27]): 1.88
fold change (FC) (Saccharomyces cerevisiae [28]): 1.73
fold change (FC) (Saccharomyces cerevisiae [29]): 2.35
fold change (FC) (Saccharomyces cerevisiae [30]): 3.3
fold change (FC) (Saccharomyces cerevisiae [31]): 2.09
fold change (FC) (Saccharomyces cerevisiae [32]): 2.49
fold change (FC) (Saccharomyces cerevisiae [33]): 1.24
fold change (FC) (Saccharomyces cerevisiae [34]): 0.96
fold change (FC) (Saccharomyces cerevisiae [35]): 3.32
fold change (FC) (Saccharomyces cerevisiae [36]): 4.9
fold change (FC) (Saccharomyces cerevisiae [37]): 2.36
fold change (FC) (Saccharomyces cerevisiae [38]): 2.01
fold change (FC) (Saccharomyces cerevisiae [39]): 2.05
fold change (FC) (Saccharomyces cerevisiae [40]): 2.27
fold change (FC) (Saccharomyces cerevisiae [41]): 2.31
fold change (FC) (Saccharomyces cerevisiae [42]): 3.46
fold change (FC) (Saccharomyces cerevisiae [43]): 3.54
fold change (FC) (Saccharomyces cerevisiae [44]): 3.51
fold change (FC) (Saccharomyces cerevisiae [45]): 1.01
fold change (FC) (Saccharomyces cerevisiae [46]): 1.03
Activity (Saccharomyces cerevisiae [47]): Active
Activity (Saccharomyces cerevisiae [48]): Active
Activity (Saccharomyces cerevisiae [49]): Active
Activity (Saccharomyces cerevisiae [50]): Active
Activity (Saccharomyces cerevisiae [51]): Active
